# Results from different studies.
# Lines come from different studies, so protocols differ. pEC50, pIC50, pKd, pKi: −log10 of the molar value.
# HTR2C: 5-hydroxytryptamine receptor 2C (HTR2C, Homo sapiens, UniProt P28335)
# HLA class I histocompatibility antigen, B alpha chain: HLA class I histocompatibility antigen, B alpha chain (Homo sapiens, UniProt P01889)
# PLK1 polo-box: Serine/threonine-protein kinase PLK1, polo-box (PLK1, Homo sapiens, UniProt P53350)
# HTR2B: 5-hydroxytryptamine receptor 2B (HTR2B, Homo sapiens, UniProt P41595)
Structure (SMILES),target,observed,mode,technique,pH,measurement,value
COc1cc(C(F)(F)F)c(OC)cc1C1CCCNC1 (stereo not shown),HTR2C,calcium signal,agonist,,,pEC50,7.15
CC[C@H](C)[C@H](NC(=O)[C@H](CCCNC(=N)N)NC(=O)[C@H](CC(N)=O)NC(=O)[C@H](Cc1ccccc1)NC(=O)[C@@H](NC(=O)[C@@H](N)Cc1ccc(O)cc1)[C@@H](C)O)C(=O)N[C@@H](Cc1c[nH]cn1)C(=O)N[C@@H](CCC(=O)O)C(=O)N[C@@H](Cc1ccccc1)C(=O)O,"HLA class I histocompatibility antigen, B alpha chain",cell-free assay,,,,pIC50,4.36
c1cncc([C@@H]2CCCN2)c1,"Neuronal acetylcholine receptor; alpha3/beta4 (Rattus norvegicus, UniProt P04757+P12392)",cell-free assay,,radioligand,,pKi,5.89
O=C1Nc2ccc3ncsc3c2/C1=C/c1cnc[nH]1,"Serine/threonine-protein kinase Nek6 (NEK6, Homo sapiens, UniProt Q9HC98)",enzyme activity,inhibitor,,,pIC50,4.56
CC[C@H](C)[C@H](NC(=O)[C@@H]1CCCN1C(=O)[C@H](Cc1c[nH]cn1)NC(=O)[C@H](CCCCN)NC(=O)[C@H](Cc1ccc(O)cc1)NC(=O)[C@@H](NC(=O)[C@@H](N)Cc1ccc(O)cc1)[C@@H](C)O)C(=O)N[C@@H](Cc1ccc(O)cc1)C(=O)N[C@@H](CC(C)C)C(=O)O,"HLA class I histocompatibility antigen, B alpha chain",cell-free assay,,,,pIC50,4.75
COc1cc2c3c(c1OC)-c1c(OC)ccc(Cl)c1CC3N(C)CC2 (racemic),HTR2C,cell-free assay,,radioligand,,pKi,6.10
COc1cc2c(cc1OC)CN(CCc1ccc(NC(=O)c3cccc4c(=O)c5cccc(OC)c5[nH]c34)cc1)CC2,HTR2C,cell-free assay,,,,pKi,7.03
CC[C@H](C)[C@H](NC(=O)[C@@H]1CCCN1C(=O)[C@H](CCC(=O)O)NC(=O)[C@H](CC(C)C)NC(=O)[C@@H](N)C(C)C)C(=O)N[C@@H](CC(C)C)C(=O)N[C@@H](Cc1c[nH]cn1)C(=O)N[C@@H](CO)C(=O)N[C@H](C(=O)O)[C@@H](C)OP(=O)(O)O,PLK1 polo-box,binding,,MST,pH 8,pKd,7.86
CC[C@H](C)[C@H](NC(=O)[C@@H]1CCCN1C(=O)[C@H](Cc1c[nH]cn1)NC(=O)[C@H](CCCCN)NC(=O)[C@H](Cc1ccccc1)NC(=O)[C@H](CC(C)C)NC(=O)[C@@H](N)CCCCN)C(=O)N[C@@H](CCC(N)=O)C(=O)N[C@@H](CC(C)C)C(=O)O,"HLA class I histocompatibility antigen, B alpha chain",cell-free assay,,,,pIC50,5.13
CC[C@H](C)[C@H](NC(=O)[C@@H](N)CCC(=O)O)C(=O)N[C@@H](C)C(=O)N1CCC[C@H]1C(=O)N[C@H](C(=O)N[C@@H](CC(C)C)C(=O)N[C@@H](Cc1c[nH]cn1)C(=O)N[C@@H](CO)C(=O)N[C@H](C(=O)O)[C@@H](C)OP(=O)(O)O)C(C)C,PLK1 polo-box,binding,,MST,pH 8,pKd,7.57
N#CC(C#N)=Cc1ccc([N+](=O)[O-])c(O)c1,"Casein kinase I isoform delta (CSNK1D, Homo sapiens, UniProt P48730)",binding,,SPR,,pKd,< 4.30
CC(C)C[C@H](NC(=O)[C@H](CCC(N)=O)NC(=O)[C@H](CCCNC(=N)N)NC(=O)[C@H](CO)NC(=O)[C@H](Cc1ccc(O)cc1)NC(=O)[C@H](CC(C)C)NC(=O)[C@@H](N)CCCNC(=N)N)C(=O)N[C@@H](Cc1c[nH]cn1)C(=O)N[C@@H](Cc1ccccc1)C(=O)O,"HLA class I histocompatibility antigen, B alpha chain",cell-free assay,,,,pIC50,5.12
COc1cc(CCNC(CO)c2ccccc2)c(OC)cc1C#N (stereo not shown),HTR2C,G protein activation,agonist,BRET,,pEC50,5.54
CSCC[C@H](NC(=O)[C@H](CO)NC(=O)[C@H](CC(C)C)NC(=O)[C@H](CO)NC(=O)[C@H](Cc1c[nH]cn1)NC(=O)CNC(=O)[C@H](Cc1ccc(O)cc1)NC(=O)[C@H](CC(C)C)NC(=O)[C@@H](N)CCCNC(=N)N)C(=O)O,"HLA class I histocompatibility antigen, B alpha chain",cell-free assay,,,,pIC50,6.23
COc1cc2c(cc1OC)-c1c(OC)c(OC)cc3c1[C@H](C2)N(C)CC3 (racemic),HTR2B,ligand displacement,,radioligand,,pKi,6.21
CCCCC1CNC2CCc3ccc(OC)cc3C12 (racemic),HTR2B,ligand displacement,,radioligand,,pKi,6.77
